This is an account of results in ChEMBL document CHEMBL3525931, “Stereoselective interaction of pantoprazole with ABCG2. II. In vitro flux analysis” (Drug Metab Dispos, 2012).

Data set [1] addresses T1, Broad substrate specificity ATP-binding cassette transporter ABCG2 (Rattus norvegicus, UniProt Q80W57).
T1 sequence (Q80W57 whole entry): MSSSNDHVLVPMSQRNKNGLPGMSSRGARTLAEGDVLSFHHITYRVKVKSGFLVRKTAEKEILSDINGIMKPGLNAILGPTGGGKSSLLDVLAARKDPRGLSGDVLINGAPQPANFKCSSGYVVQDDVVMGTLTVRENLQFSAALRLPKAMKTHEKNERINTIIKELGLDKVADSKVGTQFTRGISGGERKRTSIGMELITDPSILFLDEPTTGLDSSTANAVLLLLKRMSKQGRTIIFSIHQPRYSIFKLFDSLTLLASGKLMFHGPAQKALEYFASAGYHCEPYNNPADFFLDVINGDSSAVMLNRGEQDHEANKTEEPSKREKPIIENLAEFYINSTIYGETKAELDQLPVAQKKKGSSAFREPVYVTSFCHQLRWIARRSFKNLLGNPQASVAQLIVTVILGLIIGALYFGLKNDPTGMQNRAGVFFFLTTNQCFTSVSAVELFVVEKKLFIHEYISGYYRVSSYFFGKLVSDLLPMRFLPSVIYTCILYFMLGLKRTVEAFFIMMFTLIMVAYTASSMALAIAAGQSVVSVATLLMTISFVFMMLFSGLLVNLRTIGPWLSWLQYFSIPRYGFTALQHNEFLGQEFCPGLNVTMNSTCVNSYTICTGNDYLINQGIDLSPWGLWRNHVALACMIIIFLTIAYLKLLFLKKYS
The data set is described as follows: Observed permeability in MDCK2 cells expressing rat ABCG2 assessed as ABCG2-mediated apical to basolateral transport at 50 uM after 0.5 to 1 hrs by HPLC method. It is filed as ADME, cell-based. The following applies: mdck-ii. In a few lines: (§1)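 Mock (empty pcDNA3.1) or rat Abcg2/human ABCG2-transfected MDCKII, G418-selected, seeded on 3.0-μm Transwell filters at 1.0×10^6 cells/well, grown 4 days to TEER >200 Ω·cm². Single isomer loaded apical or basolateral in serum-free Opti-MEM I with 0.2 μCi/ml [3H]mannitol, 37°C 5% CO2. Receiver sampled at 0.5 and 1 h. Quantified by HPLC-UV 290 nm. Permeability = initial rate/(area × donor concentration). Efflux ratio = B→A rate / A→B rate. n = 3, mean ± S.D.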

Data set [2] addresses T2, Broad substrate specificity ATP-binding cassette transporter ABCG2 (Homo sapiens, UniProt Q9UNQ0).
T2 sequence (Q9UNQ0 whole entry): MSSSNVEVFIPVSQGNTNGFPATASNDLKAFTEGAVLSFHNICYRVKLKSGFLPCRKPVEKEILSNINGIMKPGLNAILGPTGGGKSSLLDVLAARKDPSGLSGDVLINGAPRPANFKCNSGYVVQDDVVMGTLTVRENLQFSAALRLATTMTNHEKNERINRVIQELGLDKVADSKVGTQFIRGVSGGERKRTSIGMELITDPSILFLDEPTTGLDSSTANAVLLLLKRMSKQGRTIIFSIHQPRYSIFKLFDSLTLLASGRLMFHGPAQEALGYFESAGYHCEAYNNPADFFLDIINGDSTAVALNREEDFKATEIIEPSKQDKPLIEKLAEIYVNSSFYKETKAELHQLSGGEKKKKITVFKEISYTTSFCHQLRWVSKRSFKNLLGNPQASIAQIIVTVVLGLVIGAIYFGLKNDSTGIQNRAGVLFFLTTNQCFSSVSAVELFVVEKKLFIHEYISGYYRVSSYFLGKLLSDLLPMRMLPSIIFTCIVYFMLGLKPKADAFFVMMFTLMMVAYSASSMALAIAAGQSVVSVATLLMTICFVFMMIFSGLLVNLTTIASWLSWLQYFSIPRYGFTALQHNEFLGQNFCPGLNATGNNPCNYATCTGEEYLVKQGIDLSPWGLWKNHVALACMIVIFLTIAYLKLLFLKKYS
Description: Observed permeability in MDCK2 cells expressing human ABCG2 assessed as ABCG2-mediated basolateral to apical transport at 10 uM after 0.5 to 1 hrs by HPLC method. In kind it is ADME, cell-based. As to conditions: mdck-ii. In a few lines:
as §1

In data set [3] the target is T2, Broad substrate specificity ATP-binding cassette transporter ABCG2. The data set is described as follows: Observed permeability in MDCK2 cells expressing human ABCG2 assessed as ABCG2-mediated basolateral to apical transport at 200 uM after 0.5 to 1 hrs by HPLC method. In kind it is ADME, cell-based. As to conditions: mdck-ii. In a few lines:
as §1

Data set [4] shares this target. Description: Observed permeability in MDCK2 cells expressing human ABCG2 assessed as ABCG2-mediated basolateral to apical transport at 30 uM after 0.5 to 1 hrs by HPLC method. In kind it is ADME, cell-based. The following applies: mdck-ii. In a few lines:
as §1

Data set [5] deals with T1, Broad substrate specificity ATP-binding cassette transporter ABCG2. The data set is described as follows: Maximum drug transport rate in MDCK2 cells expressing rat ABCG2 assessed as ABCG2-mediated transport by HPLC method. In kind it is ADME, cell-based. As to conditions: mdck-ii. In short, it runs like this: (§2)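 Kinetics came from the same Transwell bidirectional flux runs in rat Abcg2- or human ABCG2-MDCKII, with donor 3–200 μM single isomer. Cellular concentrations were predicted from a three-compartment model using PS_D from mock cells and PS_PC from mannitol. Apparent apical efflux permeability was fitted against predicted cellular concentration by saturable kinetics to give K_M and T_max.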

In data set [6] the target is T3, ABCG2 (Rattus norvegicus, UniProt Q80W57).
T3 sequence (Q80W57 whole entry): T1 sequence (Q80W57 whole entry)
The data set is described as follows: Asymmetry efflux ratio in MDCK2 cells expressing rat ABCG2 assessed as ABCG2-mediated drug transport ratio at 3 uM after 0.5 to 1 hrs by HPLC method. It is filed as ADME, cell-based. In a few lines:
as §1

Data set [7] addresses T3, ABCG2. Description: Asymmetry efflux ratio in MDCK2 cells expressing rat ABCG2 assessed as ABCG2-mediated drug transport ratio at 30 uM after 0.5 to 1 hrs by HPLC method. In kind it is ADME, cell-based. In a few lines:
as §1

Data set [8] addresses T2, Broad substrate specificity ATP-binding cassette transporter ABCG2. Description: Maximum drug transport rate in MDCK2 cells expressing human ABCG2 assessed as ABCG2-mediated transport by HPLC method. In kind it is ADME, cell-based. As to conditions: mdck-ii. In a few lines: as §2
Data set [9] can be described thus: Observed permeability in MDCK2 cells assessed as apical to basolateral transport at 30 uM after 0.5 to 1 hrs by HPLC method. In kind it is ADME, cell-based, Canis lupus familiaris. The following applies: dog, mdck-ii. In a few lines: as §1
A short description of data set [10]: Observed permeability in MDCK2 cells assessed as basolateral to apical transport at 3 uM after 0.5 to 1 hrs by HPLC method. It is filed as ADME, cell-based, Canis lupus familiaris. As to conditions: dog, mdck-ii. In a few lines: as §1
A short description of data set [11]: Observed permeability in MDCK2 cells assessed as basolateral to apical transport at 200 uM after 0.5 to 1 hrs by HPLC method. It is filed as ADME, cell-based, Canis lupus familiaris. As to conditions: dog, mdck-ii. In a few lines: as §1
Data set [12] addresses T2, Broad substrate specificity ATP-binding cassette transporter ABCG2. The data set is described as follows: Observed permeability in MDCK2 cells expressing human ABCG2 assessed as ABCG2-mediated apical to basolateral transport at 10 uM after 0.5 to 1 hrs by HPLC method. In kind it is ADME, cell-based. The following applies: mdck-ii. In short, it runs like this:
as §1

Data set [13] can be described thus: Observed permeability in MDCK2 cells assessed as basolateral to apical transport at 50 uM after 0.5 to 1 hrs by HPLC method. In kind it is ADME, cell-based, Canis lupus familiaris. The following applies: dog, mdck-ii. In short, it runs like this: as §1
The target in data set [14] is T3, ABCG2. The data set is described as follows: Asymmetry efflux ratio in MDCK2 cells expressing rat ABCG2 assessed as ABCG2-mediated drug transport ratio at 50 uM after 0.5 to 1 hrs by HPLC method. In kind it is ADME, cell-based. In a few lines: as §1
The nature of data set [15]: Observed permeability in MDCK2 cells assessed as apical to basolateral transport at 3 uM after 0.5 to 1 hrs by HPLC method. It is filed as ADME, cell-based, Canis lupus familiaris. As to conditions: dog, mdck-ii. In a few lines:
as §1

For data set [16], the target named is T1, Broad substrate specificity ATP-binding cassette transporter ABCG2. The data set is described as follows: Observed permeability in MDCK2 cells expressing rat ABCG2 assessed as ABCG2-mediated basolateral to apical transport at 3 uM after 0.5 to 1 hrs by HPLC method. In kind it is ADME, cell-based. The following applies: mdck-ii. In short, it runs like this:
as §1

For data set [17] the target is unchanged. Description: Observed permeability in MDCK2 cells expressing rat ABCG2 assessed as ABCG2-mediated apical to basolateral transport at 3 uM after 0.5 to 1 hrs by HPLC method. In kind it is ADME, cell-based. The following applies: mdck-ii. In a few lines:
as §1

As usually defined, the efflux ratio is a quotient of directional permeabilities that is used to spot active efflux. `COc1ccnc(C[S@@+]([O-])c2nc3cc(OC(F)F)ccc3[nH]2)c1OC`: the Papp in data set [1] is 79.1 uL/hr/cm2; in data set [2], 246 uL/hr/cm2; in [3] it was 179 uL/hr/cm2; in data set [4], 240 uL/hr/cm2; in [9], 110 uL/hr/cm2; in data set [10], 117 uL/hr/cm2. In addition, the Papp amounted to 140 uL/hr/cm2 in data set [11]; 42.2 uL/hr/cm2 in [12]; 135 uL/hr/cm2 in [13]; 116 uL/hr/cm2 in data set [15]; 238 uL/hr/cm2 in [16]; 12.8 uL/hr/cm2 in data set [17]. The results for the Drug transport in [5] and in data set [8] were 7.86 nmol/hr.cm2 and 10.2 nmol/hr.cm2, respectively. In addition, the efflux ratio at 3 µM at ABCG2 [6] was found to be 18.7. For the same molecule, on ABCG2 [7], the efflux ratio at 30 µM is 6.16. Besides, the efflux ratio at 50 µM on ABCG2 [14] was 2.46.

As for `COc1ccnc(C[S@+]([O-])c2nc3cc(OC(F)F)ccc3[nH]2)c1OC`, the Papp worked out at 109 uL/hr/cm2 in data set [1]; 255 uL/hr/cm2 in [2]; 132 uL/hr/cm2 in data set [3]; 211 uL/hr/cm2 in [4]; 116 uL/hr/cm2 in data set [9]; 120 uL/hr/cm2 in data set [10]. Also, the Papp in data set [11] amounted to 135 uL/hr/cm2; in data set [12] it was 31.6 uL/hr/cm2; in data set [13], 126 uL/hr/cm2; in [15], 118 uL/hr/cm2; in data set [16], 253 uL/hr/cm2; in data set [17], 7.4 uL/hr/cm2. Further, the Drug transport in [5] came to 2.49 nmol/hr.cm2; in [8] it was 3.29 nmol/hr.cm2. Further, the efflux ratio at 3 µM at ABCG2 [6] is 34. Besides, the efflux ratio at 30 µM on ABCG2 [7] turned out to be 1.63. The efflux ratio at 50 µM at ABCG2 [14] worked out at 1.26.
